Data reported in PMC6137948 (Drug Design, Development and Therapy, 2018).
Entries after “also recorded” stand apart in the source; their conditions may differ.

Experiments:
[1] = tested on: S. epidermidis 533; experiment: MIC, broth micro-dilution, pre-screening panel; type: cell-based, Staphylococcus epidermidis; conditions: Mueller Hinton broth
[2] = tested on: VRE; conditions: Introduction; cited from earlier work
[3] = tested on: genera Staphylococcus and Enterococcus; experiment: Antimicrobial susceptibility testing, panel of 676 isolates, summary; type: cell-based; conditions: for MIC90 for the genera Staphylococcus and Enterococcus: panel of 676 isolates, except for E. faecium
[4] = tested on: E. faecalis 559; experiment: MIC, broth micro-dilution, pre-screening panel; type: cell-based, Enterococcus faecalis; conditions: E. faecalis 559 (VSE), Mueller Hinton broth
[5] = tested on: E. faecalis (n=122); experiment: Antimicrobial susceptibility testing of clinical isolates; type: cell-based, Enterococcus faecalis
Procedure, shortened: (§1)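 Non-duplicate clinical isolates from hospitalised adults and children with community or nosocomial infections (skin/soft tissue, respiratory tract, bone, joint, urinary tract, abdominal). Tested per EUCAST recommendations by broth microdilution in Mueller Hinton broth following NCCLS procedures.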

[6] = tested on: S. aureus (MSSA, n=179); experiment: as above; type: cell-based, Staphylococcus aureus
Procedure, shortened: as §1

[7] = tested on: Coagulase-negative Staphylococcus (n=45); experiment: as above; type: cell-based
Procedure, shortened: as §1

[8] = tested on: S. haemolyticus 602; experiment: MIC, broth micro-dilution, pre-screening panel; type: cell-based, Staphylococcus haemolyticus; conditions: Mueller Hinton broth
[9] = tested on: E. faecium 568; experiment: MIC, broth micro-dilution, pre-screening panel; type: cell-based, Enterococcus faecium; conditions: E. faecium 568 (VSE), Mueller Hinton broth
[10] = tested on: CBA mice; experiment: Acute toxicity in mice; conditions: for MTD (LD10): CBA mice, single bolus IV injection in 5% glucose, Litchfield and Wilcoxon; for ratio between therapeutic (ED50) and toxic doses (MTD): ED50 in sepsis model / MTD in mice
[11] = tested on: S. aureus 3797 (VISA); experiment: MIC, broth micro-dilution, pre-screening panel; type: cell-based, Staphylococcus aureus; conditions: S. aureus 3797 (VISA HIP-5836), Mueller Hinton broth
[12] = tested on: VISA; conditions: Introduction; cited from earlier work
[13] = tested on: S. aureus 3798 (VISA); experiment: MIC, broth micro-dilution, pre-screening panel; type: cell-based, Staphylococcus aureus; conditions: S. aureus 3798 (VISA HIP-5827), Mueller Hinton broth
[14] = tested on: S. aureus (MRSA, n=255); experiment: Antimicrobial susceptibility testing of clinical isolates; type: cell-based, Staphylococcus aureus
Procedure, shortened: as §1

[15] = tested on: vancomycin-intermediate resistant Staphylococcus aureus (VISA); experiment: MIC, pre-screening panel, summary for VISA strains; type: cell-based; conditions: summary of Table 1, S. aureus 3797 and 3798
[16] = tested on: non-immune activation of histamine release (inflammatory reaction to concanavalin A); experiment: Pseudoallergic inflammatory reaction on concanavalin A; type: in vivo; conditions: male CBA mice; single IV dose of MTD
[17] = tested on: E. faecium (n=75); experiment: Antimicrobial susceptibility testing of clinical isolates; type: cell-based, Enterococcus faecium; conditions: for MIC 50% (MIC50) / MIC 90% (MIC90): E. faecium n=75
[18] = tested on: panel of clinical isolates of Gram-positive microorganisms; experiment: MIC, pre-screening panel, summary for all tested strains; type: cell-based; conditions: text summary of Table 1, all strains of the pre-screening panel
[19] = tested on: S. aureus (strain 10); experiment: Mouse model of staphylococcal sepsis; type: in vivo; conditions: staphylococcal sepsis in mice, IV
Procedure, shortened: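 Female SHK mice (22–25 g), quarantined 2 weeks, infected IV with mouse-adapted S. aureus strain 10 at lethal dose (LD100 3 × 10^8 CFU/mouse). Thirty minutes later, test compound given IV in 5% glucose at 6 doses (0.25–4.5 mg/kg); comparator glycopeptides at 2.5–7.5 and 0.5–5.0 mg/kg. Untreated infected controls included. Mortality recorded daily for 10 days. ED50 by Barents frequency-accumulation method; ratios from ED50 values.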

[20] = VRE isolates of the E. faecium collection

Q: What does the source list for “Vancomycin [compound 1, reference compound]”?
A: MIC [1]: 2 µg/mL; activity against VRE, in words [2]: inactive; MIC90 for the genera Staphylococcus and Enterococcus [3]: 1 to 2 µg/mL; MIC [4]: 2 µg/mL; MIC 50% (MIC50) [5]: 1 µg/mL; MIC 90% (MIC90) [5]: 2 µg/mL; MIC 50% (MIC50) [6]: 1 µg/mL; MIC 90% (MIC90) [6]: 1 µg/mL; MIC 50% (MIC50) [7]: 2 µg/mL; MIC 90% (MIC90) [7]: 2 µg/mL; MIC [8]: 2 µg/mL; MIC [9]: 2 µg/mL; MTD (LD10) [10]: 360 mg/kg; ratio between therapeutic (ED50) and toxic doses (MTD) ([10]; IV): 1/90; MIC [11]: 8 µg/mL; MIC for VISA isolates [12]: ≥ 8 µg/mL; MIC [13]: 8 µg/mL; MIC 50% (MIC50) [14]: 1 µg/mL; MIC 90% (MIC90) [14]: 2 µg/mL; MICs against VISA strains [15]: 4 to 8 mg/L; pseudoallergic inflammatory reaction on concanavalin A, in words [16]: statistically significant elevations of Me with respect to Mc; MIC 50% (MIC50) [17]: 1 µg/mL; MIC 90% (MIC90) [17]: 2 µg/mL; MIC for strains of vancomycin-resistant E. faecium (VRE) [17, 20]: > 64 µg/mL; number of resistant strains of E. faecium (VRE) ([17]; strains with MIC =64 mg/L (b1) / MIC >64 mg/L, number (% of strains)): 7 (8%)

Q: For Vancomycin piperidide [compound 4], which MIC [1] is on record?
A: 0.5 µg/mL

Q: And the MIC [9]?
A: 0.5 µg/mL

Q: And the MIC [11]?
A: 1 µg/mL

Q: And the MIC [13]?
A: 1 µg/mL

Q: What about the “MICs against the tested strains” value [18] of the same substance?
A: 0.5 to 8 mg/L

Q: And the “MICs against VISA strains” value [15]?
A: 0.5 to 2 mg/L

Q: What does the source list for Eremomycin piperidide [compound 6]?
A: MIC [1]: 0.13 µg/mL; MIC [9]: 0.5 µg/mL; MIC [11]: 0.5 µg/mL; MIC [13]: 2 µg/mL; MICs against VISA strains [15]: 0.5 to 2 mg/L

Q: Which MIC [1] does the source give for Eremomycin pyrrolidide [compound 5] here?
A: 0.25 µg/mL

Q: And the “potency exceeding that of vancomycin (1)” value ([3]; S. aureus, coagulase-negative Staphylococcus and Enterococcus strains)?
A: 2–4 dilutions

Q: What about the “MIC90 for the genera Staphylococcus and Enterococcus” value [3] of the same substance?
A: 0.5 µg/mL

Q: And the MIC [4]?
A: 0.25 µg/mL

Q: What about the “MIC 50% (MIC50)” value [5] of the same substance?
A: 0.25 µg/mL

Q: What about the “MIC 90% (MIC90)” value [5] of the same substance?
A: 0.5 µg/mL

Q: And the “MIC 50% (MIC50)” value [6]?
A: 0.5 µg/mL

Q: What about the “MIC 90% (MIC90)” value [6] of the same substance?
A: 0.5 µg/mL

Q: What about the “MIC 50% (MIC50)” value [7] of the same substance?
A: 0.25 µg/mL

Q: And the “MIC 90% (MIC90)” value [7]?
A: 0.5 µg/mL

Q: And the “ED50 times lower than that for 1” value [19]?
A: 5 times

Q: What about the “ED50 times lower than that for 2” value [19] of the same substance?
A: 2.5 times

Q: And the MIC [8]?
A: 0.25 µg/mL

Q: And the MIC [9]?
A: 0.13 µg/mL

Q: And the “MTD (LD10)” value [10]?
A: 119.7 mg/kg

Q: And the “ratio between therapeutic (ED50) and toxic doses (MTD)” value ([10]; IV)?
A: 1/150

Q: What about the “acute toxicity, fold higher” value ([10]; by LD50 compared with 1, CBA mice, IV) of the same substance?
A: about 2 fold

Q: What about the “therapeutically efficient dose, fold smaller than MTD” value ([10]; mice, IV) of the same substance?
A: 150 fold

Q: What about the MIC [11] of the same substance?
A: 1 µg/mL

Q: What about the MIC [13] of the same substance?
A: 1 µg/mL

Q: What about the “MIC 50% (MIC50)” value [14] of the same substance?
A: 0.25 µg/mL

Q: What about the “MIC 90% (MIC90)” value [14] of the same substance?
A: 0.5 µg/mL

Q: What about the “MICs against VISA strains” value [15] of the same substance?
A: 0.5 to 2 mg/L

Q: And the “MICs against VISA strains” value ([15]; listed as eremomycin pyrrolidide (5))?
A: 1 mg/L

Q: And the “pseudoallergic inflammatory reaction on concanavalin A, in words” value [16]?
A: did not induce pseudoallergic inflammatory reaction; also recorded: non-significant difference; also recorded: no histamine release activity

Q: What about the “MIC 50% (MIC50)” value [17] of the same substance?
A: 0.125 µg/mL

Q: And the “MIC 90% (MIC90)” value [17]?
A: 4 µg/mL

Q: And the “susceptibility of vancomycin-resistant E. faecium (VRE) strains, in words” value [17, 20]?
A: susceptible

Q: Which results are given for Vancomycin pyrrolidide [compound 3]?
A: MIC [1]: 0.5 µg/mL; MIC [4]: 2 µg/mL; MIC [8]: 0.5 µg/mL; MIC [9]: 1 µg/mL; MIC [11]: 4 µg/mL; MIC [13]: 8 µg/mL; MICs against the tested strains [18]: 0.5 to 8 mg/L

Q: With “Eremomycin [compound 2, reference compound]” as the substance, how does the MIC [1] read?
A: 0.25 µg/mL

Q: And the “activity against VRE, in words” value [2]?
A: inactive

Q: What about the MIC [4] of the same substance?
A: 0.5 µg/mL

Q: What about the MIC [8] of the same substance?
A: 0.25 µg/mL

Q: And the MIC [9]?
A: 0.5 µg/mL

Q: And the “MTD (LD10)” value [10]?
A: 877.9 mg/kg

Q: What about the “acute toxicity, fold lower than that of 1” value ([10]; by LD50, CBA mice, IV) of the same substance?
A: ~3 fold

Q: What about the MIC [11] of the same substance?
A: 4 µg/mL

Q: And the “MIC against VISA” value [12]?
A: 8 µg/mL

Q: And the MIC [13]?
A: 4 µg/mL

Q: What about the “MICs against VISA strains” value [15] of the same substance?
A: 4 to 8 mg/L

Q: What about the “pseudoallergic inflammatory reaction on concanavalin A, in words” value [16] of the same substance?
A: statistically significant elevations of Me with respect to Mc
